Reference: paper PMC5028085 (Drug Design, Development and Therapy, 2016)
Structures can show the parent of a compound that is named as a salt. Where two headings read alike, the source gives them in different places. Marks after values point to notes of the source that are not given here.

Columns and labels:
[1] = test system: CYP2D6; settings: cited from earlier work
[2] = test system: CYP2D6; settings: single coadministration with sarpogrelate hydrochloride 100 mg; cited from earlier work
[3] = target: P-gp (Homo sapiens, UniProt P08183); type: cell-based; settings: for Permeability Papp,AB of loperamide / Permeability Papp,BA of loperamide / Inhibition (%): MDCK-II-P-gp; for Permeability Papp,AB of loperamide / Permeability Papp,BA of loperamide: loperamide 10 μM, mean ± SD (n=3); for Inhibition (%): loperamide transport
[4] = target: T1, BCRP (Homo sapiens, UniProt Q9UNQ0); type: cell-based; settings: for Permeability Papp,AB of prazosin / Permeability Papp,BA of prazosin / Inhibition (%): MDCK-II-BCRP; for Permeability Papp,AB of prazosin / Permeability Papp,BA of prazosin: prazosin 10 μM, mean ± SD (n=3); for Inhibition (%): prazosin transport; for inhibition of BCRP-mediated prazosin transport: all tested concentrations up to 10 μM
T1 sequence (Q9UNQ0 1-655): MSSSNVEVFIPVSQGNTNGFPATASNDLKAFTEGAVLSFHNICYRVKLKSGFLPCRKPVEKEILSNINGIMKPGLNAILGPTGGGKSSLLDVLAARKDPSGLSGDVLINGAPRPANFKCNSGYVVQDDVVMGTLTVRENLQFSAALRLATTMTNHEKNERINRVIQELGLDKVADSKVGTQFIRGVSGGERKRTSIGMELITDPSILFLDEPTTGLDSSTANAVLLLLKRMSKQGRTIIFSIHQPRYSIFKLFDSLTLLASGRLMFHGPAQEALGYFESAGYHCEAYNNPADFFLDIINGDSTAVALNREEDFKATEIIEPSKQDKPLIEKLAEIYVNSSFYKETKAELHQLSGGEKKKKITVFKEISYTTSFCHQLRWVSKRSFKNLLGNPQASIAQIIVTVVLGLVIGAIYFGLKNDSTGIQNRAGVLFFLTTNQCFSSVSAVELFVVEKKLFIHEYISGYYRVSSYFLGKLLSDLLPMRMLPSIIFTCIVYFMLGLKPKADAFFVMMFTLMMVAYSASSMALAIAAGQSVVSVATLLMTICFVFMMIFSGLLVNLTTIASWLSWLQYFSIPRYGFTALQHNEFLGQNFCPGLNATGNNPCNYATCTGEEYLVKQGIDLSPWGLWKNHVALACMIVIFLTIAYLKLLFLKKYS

[5] = test system: CYP2D6; settings: read-out: CYP2D6 Ki; competitive inhibition type, in vitro; cited from earlier work
[6] = test system: UGT1A4; settings: M-1 glucuronidation; cited from earlier work
[7] = test system: MDCK-II-P-gp cells; assay: MTT cytotoxicity assay in MDCK-II-P-gp cells; type: cell-based, canine; settings: 1 hour incubation, highest drug concentration tested (10 μM)
[8] = test system: UGT2B7; settings: M-1 glucuronidation; cited from earlier work
[9] = Metabolic stability in pooled human liver microsomes for CLint; type: in vitro ADME; settings: for microsomal CLint at 400 nM: human, pooled human liver microsomes
Method in brief: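 Preincubated 5 min at 37°C, then incubated with 400 nM substrate up to 60–90 min. Run in duplicate, analysed by LC-MS/MS as % remaining vs time 0. t1/2 from initial log-linear slope; CLint = (0.693/t1/2)×(incubation volume/microsomal protein).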

[10] = Observed clinical pharmacokinetics after oral sarpogrelate hydrochloride; type: in vivo, human
[11] = cited from earlier work
[12] = cited from earlier work; remark: listed apart in the source
[13] = test system: MDCK-II-BCRP cells; assay: MTT cytotoxicity assay in MDCK-II-BCRP cells; type: cell-based, canine; settings: 1 hour incubation, highest drug concentration tested (10 μM)
[14] = test system: UGT1A9; settings: M-1 glucuronidation; cited from earlier work
[15] = high solubility and permeability profile; cited from earlier work
[16] = cited from earlier work; remark: listed apart in the source
[17] = MTT cytotoxicity assay in MDCK-II-P-gp cells; type: cell-based, canine; settings: dog
[18] = Metabolic stability of sarpogrelate in human blood; type: in vitro ADME; settings: sarpogrelate 400 nM, 60-minute incubation; data not shown
[19] = PBPK input parameters predicted, defaulted, optimized or assumed in Simcyp; design: species or system human; settings: Assumed from Reference 21
[20] = Metabolic stability of sarpogrelate in human intestinal microsomes; type: in vitro ADME; settings: sarpogrelate 400 nM, 60-minute incubation; data not shown
[21] = MTT cytotoxicity assay in MDCK-II-BCRP cells; type: cell-based, canine; settings: dog
[22] = multiple doses 100 mg tid for 1 day
[23] = observed, single oral 100 mg sarpogrelate hydrochloride, median (range), ref 20
[24] = human, MDCK-II-P-gp cell monolayer, probe loperamide (10 µM)
[25] = human, MDCK-II-BCRP cell monolayer, probe prazosin (10 µM)
[26] = single oral 100 mg sarpogrelate hydrochloride

P-gp, sequence (P08183 whole entry): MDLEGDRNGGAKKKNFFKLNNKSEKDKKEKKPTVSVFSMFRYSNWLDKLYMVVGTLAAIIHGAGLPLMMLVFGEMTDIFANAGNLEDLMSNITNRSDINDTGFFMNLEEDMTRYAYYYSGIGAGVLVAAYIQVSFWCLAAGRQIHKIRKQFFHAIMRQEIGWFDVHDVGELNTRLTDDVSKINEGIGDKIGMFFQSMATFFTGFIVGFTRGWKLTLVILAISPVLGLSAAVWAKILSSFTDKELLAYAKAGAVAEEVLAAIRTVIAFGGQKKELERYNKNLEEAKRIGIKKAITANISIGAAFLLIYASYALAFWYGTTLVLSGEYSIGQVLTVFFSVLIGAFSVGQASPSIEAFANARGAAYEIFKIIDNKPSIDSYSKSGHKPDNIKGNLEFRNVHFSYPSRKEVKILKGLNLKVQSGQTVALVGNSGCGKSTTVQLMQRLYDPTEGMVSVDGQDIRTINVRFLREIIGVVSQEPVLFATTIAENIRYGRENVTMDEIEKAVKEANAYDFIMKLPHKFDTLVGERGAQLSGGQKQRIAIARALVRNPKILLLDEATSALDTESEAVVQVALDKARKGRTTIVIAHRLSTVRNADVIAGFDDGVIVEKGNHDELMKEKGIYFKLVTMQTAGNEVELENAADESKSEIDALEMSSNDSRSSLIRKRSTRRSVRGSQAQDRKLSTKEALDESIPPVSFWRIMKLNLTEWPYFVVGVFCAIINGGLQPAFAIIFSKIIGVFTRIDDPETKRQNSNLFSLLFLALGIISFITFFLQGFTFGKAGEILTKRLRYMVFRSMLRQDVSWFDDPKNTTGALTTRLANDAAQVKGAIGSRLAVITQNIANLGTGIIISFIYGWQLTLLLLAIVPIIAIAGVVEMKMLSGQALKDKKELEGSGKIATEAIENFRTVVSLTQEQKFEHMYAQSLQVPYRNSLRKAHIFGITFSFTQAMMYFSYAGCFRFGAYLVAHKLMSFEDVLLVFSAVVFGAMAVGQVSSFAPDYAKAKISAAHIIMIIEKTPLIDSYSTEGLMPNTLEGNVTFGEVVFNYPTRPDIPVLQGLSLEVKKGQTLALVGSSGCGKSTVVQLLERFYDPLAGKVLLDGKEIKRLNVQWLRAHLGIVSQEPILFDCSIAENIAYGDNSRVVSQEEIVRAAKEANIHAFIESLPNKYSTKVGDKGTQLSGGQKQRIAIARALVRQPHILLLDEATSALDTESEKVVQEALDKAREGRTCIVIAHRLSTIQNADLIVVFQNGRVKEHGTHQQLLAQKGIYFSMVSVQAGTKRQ

COCCc1ccc(OCC(O)CNC(C)C)cc1 (stereo not drawn) [Metoprolol, metoprolol]
metabolized fraction by CYP2D6 [1]: 0.83 | fold increase of AUCt of metoprolol (observed) [2]: 1.53 fold | fold increase of Cmax of metoprolol (observed) [2]: 1.62 fold

COc1cccc(CCc2ccccc2OC[C@H](O)CN(C)C)c1 (racemic) [M-1, (R,S)-1-{2-[2-(3-methoxyphenyl)ethyl]-phenoxy}-3-(dimethylamino)-2-propanol]
Permeability Papp,AB of loperamide ([3]; inhibitor 0.2 µM): 0.0894±0.0188 ×10^−6 cm/s | Permeability Papp,BA of loperamide ([3]; inhibitor 0.2 µM): 1.95±0.0443 ×10^−6 cm/s | Permeability Papp,AB of loperamide ([3]; inhibitor 2 µM): 0.0822±0.0192 ×10^−6 cm/s | Permeability Papp,BA of loperamide ([3]; inhibitor 2 µM): 1.84±0.0249 ×10^−6 cm/s | Permeability Papp,AB of loperamide ([3]; inhibitor 10 µM): 0.104±0.0243 ×10^−6 cm/s | Permeability Papp,BA of loperamide ([3]; inhibitor 10 µM): 1.95±0.0403 ×10^−6 cm/s | Inhibition (%) ([3]; inhibitor 0.2 µM): 2.00% | Inhibition (%) ([3]; inhibitor 2 µM): 7.82% | Inhibition (%) ([3]; inhibitor 10 µM): 2.91% | inhibition of P-gp-mediated loperamide transport ([3]; all tested concentrations up to 10 μM): < 10% | Permeability Papp,AB of prazosin ([4]; inhibitor 0.2 µM): 0.891±0.0355 ×10^−6 cm/s | Permeability Papp,BA of prazosin ([4]; inhibitor 0.2 µM): 3.42±0.0237 ×10^−6 cm/s | Permeability Papp,AB of prazosin ([4]; inhibitor 2 µM): 0.813±0.0547 ×10^−6 cm/s | Permeability Papp,BA of prazosin ([4]; inhibitor 2 µM): 3.31±0.0467 ×10^−6 cm/s | Permeability Papp,AB of prazosin ([4]; inhibitor 10 µM): 0.811±0.0111 ×10^−6 cm/s | Permeability Papp,BA of prazosin ([4]; inhibitor 10 µM): 3.32±0.0139 ×10^−6 cm/s | Inhibition (%) ([4]; inhibitor 0.2 µM): 0.380% | Inhibition (%) ([4]; inhibitor 2 µM): 0.771% | Inhibition (%) ([4]; inhibitor 10 µM): 0.381% | inhibition of BCRP-mediated prazosin transport [4]: did not inhibit | Ki [5]: 120 nM | CLint by rUGT1A4 [6]: 0.63 μL/min/mg protein | cell viability (MTT assay) [7]: > 97% | CLint by rUGT2B7 [8]: 0.32 μL/min/mg protein | Additional CLint in HLM (NADPH generating system) ([9]; 400 nM M-1 in HLM with NADPH generating system): 150 μL/min/mg protein | observed ratio of AUC of M-1 to sarpogrelate ([10]; single oral 100 mg sarpogrelate hydrochloride, observed clinical data): 0.139 | fup (fraction unbound in plasma) [11]: 0.03 | observed values of AUC0–24 h (range across studies) [12, 22]: 246.2 to 267.2 ng·h/mL | Tmax [12, 23]: 1.0 (0.33–1.5) ^a hours | cell viability (MTT assay) [13]: > 97% | CLint by rUGT1A9 [14]: 1.30 μL/min/mg protein

COc1ccc2c(c1)[C@]13CCCC[C@@H]1[C@H](C2)N(C)CC3 [Dextromethorphan, dextromethorphan]
metabolized fraction by CYP2D6 [1]: 0.96

CNCCCN1c2ccccc2CCc2ccccc21 [Desipramine, desipramine]
metabolized fraction by CYP2D6 [1]: 0.88

COc1cccc(CCc2ccccc2OCC(CN(C)C)OC(=O)CCC(=O)O)c1 (racemic) [Sarpogrelate, (R,S)-1-{2-[2-(3-methoxyphenyl)ethyl]-phenoxy}-3-(dimethylamino)-2-propyl hydrogen succinate hydrochloride]
biopharmaceutics classification system (BCS) class [15]: Class I | Log P ([16]; PBPK input, reference cell empty, apparently ref www.Chembase.cn): 1.12 | PSA ([16]; ref www.Chembase.cn): 85.3 | inhibition at 1 h [3, 24]: < 10% | inhibition at 1 h, 0.2 µM [3, 24]: 9.18% | inhibition at 1 h, 2 µM [3, 24]: 9.72% | inhibition at 1 h, 10 µM [3, 24]: 9.95% | inhibition of BCRP-mediated prazosin transport [4]: did not inhibit | inhibition at 1 h, 0.2 µM [4, 25]: 2.69% | inhibition at 1 h, 2 µM [4, 25]: 9.62% | inhibition at 1 h, 10 µM [4, 25]: 0.38% | Ki [5]: 1240 nM | viability at 1 h, 10 µM [17]: > 97% | microsomal CLint at 400 nM ([9]; pH 7.4, CLint for M-1 formation (carboxylesterase-mediated CLint), 400 nM sarpogrelate, HLM 0.1 mg/mL, no cofactor): 32.6 µL/min/mg | microsomal CLint at 400 nM ([9]; pH 7.5, carboxylesterase and UDPGA-dependent CLint, 400 nM sarpogrelate in HLM with UDPGA): 50 ± 7.89 µL/min/mg | formation of M-1 in human blood [18]: not observed | CLpo (oral systemic clearance) ([10]; Calculated from clinical data): 140 L/h | plasma protein binding [11]: approximately 95% | Lag time [19]: 0 h | fa (fraction absorbed in the gastrointestinal tract) [19]: 1.0 | formation of M-1 in human intestinal microsomes [20]: not observed | Tmax ([12]; humans, 100 mg oral dose): 0.889 ± 0.651 h | observed values of AUC0–24 h (range across studies) [12, 22]: 1,291–1,773 ng h/mL | observed values of Cmax (range across studies) [12, 22]: 466.0 to 781.6 ng/mL | Tmax [12, 23]: 0.67 (0.3–1.5) ^a hours | Tmax ([12]; observed, single oral 100 mg sarpogrelate hydrochloride, median (range), ref 22): 1.00 (1.0–4.0) ^a hours | observed values of AUC (range across studies) [12, 26]: 348.3 to 621.5 ng·h/mL | observed values of Cmax (range across studies) [12, 26]: 343.0 to 635.1 ng/mL | unchanged sarpogrelate in urine or feces ([12]; up to 24 hours after a 100 mg oral dose, humans): no unchanged sarpogrelate was detected | viability at 1 h, 10 µM [21]: > 97%
